Experimental data: BindingDB's records for doi:10.1021/np990092+ (Peking Union Medical College, 1999)

Target: T1, Polyunsaturated fatty acid 5-lipoxygenase (Rattus norvegicus, UniProt P12527)
T1 sequence (P12527 whole entry): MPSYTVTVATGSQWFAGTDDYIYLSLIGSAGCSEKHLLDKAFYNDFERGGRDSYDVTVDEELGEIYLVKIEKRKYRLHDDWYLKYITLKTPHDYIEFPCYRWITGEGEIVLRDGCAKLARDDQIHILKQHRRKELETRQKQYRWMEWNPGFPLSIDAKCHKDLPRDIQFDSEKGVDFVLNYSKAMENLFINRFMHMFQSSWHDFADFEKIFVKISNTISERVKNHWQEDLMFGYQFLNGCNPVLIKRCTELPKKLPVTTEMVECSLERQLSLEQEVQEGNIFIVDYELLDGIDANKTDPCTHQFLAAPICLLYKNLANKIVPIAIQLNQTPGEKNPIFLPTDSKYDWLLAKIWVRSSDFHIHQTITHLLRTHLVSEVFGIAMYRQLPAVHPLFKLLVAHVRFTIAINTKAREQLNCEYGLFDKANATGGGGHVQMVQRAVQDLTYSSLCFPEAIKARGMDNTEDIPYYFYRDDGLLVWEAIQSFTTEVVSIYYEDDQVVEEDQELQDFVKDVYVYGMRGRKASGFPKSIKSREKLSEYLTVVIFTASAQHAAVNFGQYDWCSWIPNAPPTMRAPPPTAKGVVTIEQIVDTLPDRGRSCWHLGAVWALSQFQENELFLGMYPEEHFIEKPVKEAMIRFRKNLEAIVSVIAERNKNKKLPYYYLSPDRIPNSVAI
Assay: Inhibition of 5-lipoxygenase in Wistar rat peritoneal leukocytes
In short: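 Leukocytes (~85% PMNs) were elicited in male Wistar rats (200-300 g) with ip 6% oyster glycogen and harvested 16-20 h later. Cells at 2.5 × 10^6/mL in complete HBSS were tested in triplicate, preincubated with the sample (in DMSO, or CHCl3 evaporated) for 10 min at 37 °C, then given A23187 for 10 min. Supernatant LTB4 was measured by RIA (3H-LTB4 tracer, rabbit antiserum, 18 h, 4 °C).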

IC50: > 200 µM
Compound: C=C1CCCC(C)C(=O)C(=O)[C@@H]2[C@@H]1CC2(C)C (stereo partly specified) [buddledin B]
